Tests used:
[1] = system: Escherichia coli; assay: Antibacterial activity against gentamicin-resistant Escherichia coli isolate CAN-ICU 61714 after 24 hrs by microtitre broth dilution method; type: functional; conditions: isolate CAN-ICU 61714, 24 h
[2] = system: Acinetobacter baumannii; assay: Antibacterial activity against Acinetobacter baumannii isolate CAN-ICU 63169 after 24 hrs by microtitre broth dilution method; type: functional; conditions: isolate CAN-ICU 63169, 24 h
[3] = Hemolytic activity in human erythrocytes at 1000 microg/ml after 30 mins by spectrometry; type: ADME, cell-based, Erythrocyte; conditions: read-out: Activity
[4] = system: Pseudomonas aeruginosa; assay: Antibacterial activity against Pseudomonas aeruginosa PAO1 assessed as fractional inhibitory concentration index after 18 hrs in presence of erythromycin by checkerboard method; type: functional
How it was run: (§1)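 Checkerboard combinations of the hybrid with each partner antibiotic were tested against P. aeruginosa PAO1. Interaction is expressed as the fractional inhibitory concentration (FIC) index: ≤0.5 means synergy, 1–2 no interaction, ≥4 antagonism.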

[5] = system: Pseudomonas aeruginosa; assay: Antibacterial activity against Pseudomonas aeruginosa PAO1 assessed as fractional inhibitory concentration index after 18 hrs in presence of tobramycin by checkerboard method; type: functional; how it was run: as §1
[6] = system: Pseudomonas aeruginosa; assay: Antibacterial activity against Pseudomonas aeruginosa PAO1 assessed as fractional inhibitory concentration index after 18 hrs in presence of gentamicin by checkerboard method; type: functional; how it was run: as §1
[7] = system: Pseudomonas aeruginosa; assay: Potentiation of ciprofloxacin induced antibacterial activity against multidrug/extremely drug-resistant Pseudomonas aeruginosa isolate PA264-104354 assessed as ciprofloxacin MIC at <= […] ug/ml (reference value: […] to […] ug/ml); type: functional
[8] = system: Pseudomonas aeruginosa; assay: Potentiation of moxifloxacin induced antibacterial activity against multidrug/extremely drug-resistant Pseudomonas aeruginosa isolate PA259-96918 assessed as moxifloxacin MIC at <= […] ug/ml (reference value: […] ug/ml); type: functional
[9] = system: Pseudomonas aeruginosa; assay: Antibacterial activity against multidrug/extremely drug-resistant Pseudomonas aeruginosa isolate PA262-101856 in presence of <= 4 ug/ml of moxifloxacin (reference value: 4 ug/ml); type: functional

SMILES: COc1c(N2C[C@@H]3CCCN(CCCCCCCCCCCCO[C@@H]4[C@@H](O[C@H]5O[C@H](CO)[C@@H](O)[C@H](N)[C@H]5O)[C@H](N)C[C@H](N)[C@H]4O[C@H]4O[C@H](CN)[C@@H](O)C[C@H]4N)[C@@H]3C2)c(F)cc2c(=O)c(C(=O)O)cn(C3CC3)c12.Cl.Cl.Cl.Cl.Cl
- MIC [1]: 4 µg/mL
- MIC [2]: 16 µg/mL
- hemolysis at 0.5 h, 1000 microg/ml [3]: < 2.5%
- fractional inhibitory concentration index (FICI) [4]: 0.26
- fractional inhibitory concentration index (FICI) [5]: >2
- fractional inhibitory concentration index (FICI) [6]: 5
- MIC [7]: 1 µg/mL
- MIC [8]: < 1 µg/mL
- MIC [9]: < 1 µg/mL

— ChEMBL document CHEMBL3856229, “Hybrid Antibiotic Overcomes Resistance in P. aeruginosa by Enhancing Outer Membrane Penetration and Reducing Efflux” (J Med Chem, 2016)
